The source of these data is ChEMBL document CHEMBL1821688, “Synthesis and biological evaluation of (±)-3-(2-(2-fluorobenzyloxy) naphthalen-6-yl)-2-aminopropanoic acid derivatives as novel PTP1B inhibitors” (Eur J Med Chem, 2011).

Assay [1] addresses T1, Tyrosine-protein phosphatase non-receptor type 1 (Homo sapiens, UniProt P18031).
T1 sequence (P18031 whole entry): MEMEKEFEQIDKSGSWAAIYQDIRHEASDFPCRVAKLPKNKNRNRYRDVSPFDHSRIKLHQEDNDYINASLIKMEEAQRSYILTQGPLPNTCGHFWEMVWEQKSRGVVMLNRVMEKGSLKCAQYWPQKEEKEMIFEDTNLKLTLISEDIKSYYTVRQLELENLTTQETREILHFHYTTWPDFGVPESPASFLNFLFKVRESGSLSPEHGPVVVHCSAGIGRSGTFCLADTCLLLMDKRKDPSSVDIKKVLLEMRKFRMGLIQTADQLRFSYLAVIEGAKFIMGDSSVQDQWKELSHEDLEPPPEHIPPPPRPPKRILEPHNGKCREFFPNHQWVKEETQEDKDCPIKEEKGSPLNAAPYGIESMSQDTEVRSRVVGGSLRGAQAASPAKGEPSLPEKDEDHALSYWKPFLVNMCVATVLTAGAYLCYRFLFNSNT
Description: Inhibition of PTP1B using p-nitrophenyl phosphate as substrate. The essentials:
(§1)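 IC50 values were obtained by regression analysis and reported as mean ± SD of three replicate determinations.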

Assay [2] addresses T2, Tyrosine-protein phosphatase non-receptor type 2 (Homo sapiens, UniProt P17706).
T2 sequence (P17706 whole entry): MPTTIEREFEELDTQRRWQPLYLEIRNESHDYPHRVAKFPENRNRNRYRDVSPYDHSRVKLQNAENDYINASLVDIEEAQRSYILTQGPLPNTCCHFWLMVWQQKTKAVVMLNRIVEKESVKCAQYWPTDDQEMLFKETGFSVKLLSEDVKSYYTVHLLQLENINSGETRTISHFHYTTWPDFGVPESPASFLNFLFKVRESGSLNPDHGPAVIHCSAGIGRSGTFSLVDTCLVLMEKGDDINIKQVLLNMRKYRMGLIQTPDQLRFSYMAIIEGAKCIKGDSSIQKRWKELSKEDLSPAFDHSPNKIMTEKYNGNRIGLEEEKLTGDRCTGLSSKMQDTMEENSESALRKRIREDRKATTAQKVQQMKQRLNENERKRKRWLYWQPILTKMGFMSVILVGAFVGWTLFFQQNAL
Description: Inhibition of TCPTP. The method, boiled down: as §1

For assay [3], the target named is T3, M-phase inducer phosphatase 2 (Homo sapiens, UniProt P30305).
T3 sequence (P30305 whole entry): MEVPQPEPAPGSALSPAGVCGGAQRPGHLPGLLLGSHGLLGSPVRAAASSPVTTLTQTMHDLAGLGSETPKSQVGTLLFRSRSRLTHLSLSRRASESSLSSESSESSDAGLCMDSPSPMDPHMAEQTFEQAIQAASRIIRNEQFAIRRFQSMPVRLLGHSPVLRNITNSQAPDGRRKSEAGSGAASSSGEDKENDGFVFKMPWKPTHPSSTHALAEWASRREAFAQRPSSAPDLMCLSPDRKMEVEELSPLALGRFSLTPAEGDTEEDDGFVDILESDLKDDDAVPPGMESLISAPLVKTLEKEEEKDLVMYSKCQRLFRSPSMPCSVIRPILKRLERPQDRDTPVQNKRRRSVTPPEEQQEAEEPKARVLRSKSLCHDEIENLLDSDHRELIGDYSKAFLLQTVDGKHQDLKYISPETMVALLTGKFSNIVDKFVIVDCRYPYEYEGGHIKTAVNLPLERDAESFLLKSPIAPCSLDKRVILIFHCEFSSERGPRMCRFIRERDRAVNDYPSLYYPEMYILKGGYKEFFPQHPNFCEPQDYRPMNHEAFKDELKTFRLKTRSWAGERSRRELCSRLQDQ
Put plainly: Inhibition of human recombinant CDC25B. The method, boiled down:
as §1

The target of assay [4] is T4, Tyrosine-protein phosphatase non-receptor type 6 (Homo sapiens, UniProt P29350). Description: Inhibition of human recombinant SHP1 in Tris buffer at pH 8 using OMPF as substrate. The method, boiled down:
as §1

Assay [5] addresses Receptor-type tyrosine-protein phosphatase alpha (Homo sapiens) (UniProt P18433). Description: Inhibition of human recombinant PTPalpha at 20 ug/mL.
Assay [6] concerns the target Receptor-type tyrosine-protein phosphatase F (Homo sapiens) (UniProt P10586). Description: Inhibition of human recombinant LAR at 20 ug/mL.
The nature of assay [7]: Selectivity ratio of IC50 for TCPTP to IC50 for PTP1B.
For assay [8], the target named is T5, Tyrosine-protein phosphatase non-receptor type 1 (Homo sapiens) (UniProt P18031).
T5 sequence (whole entry): T1 sequence (P18031 whole entry)
Conditions: 2.5 to 10 uM.

The target of assay [9] is T5, Tyrosine-protein phosphatase non-receptor type 1 (Homo sapiens). Conditions: 2.5 to 10 uM. This is another data set of the same source.
In assay [10] the target is T4, Tyrosine-protein phosphatase non-receptor type 6. Put plainly: Inhibition of human recombinant SHP1 in Tris buffer of pH 8 at 20 ug/mL.

Molecules are shown by their SMILES. Activity calls are given as the source filed them. No cut-off for these calls is given here.

Chain of Receptor-type tyrosine-protein phosphatase F (Homo sapiens) (P10586 whole entry): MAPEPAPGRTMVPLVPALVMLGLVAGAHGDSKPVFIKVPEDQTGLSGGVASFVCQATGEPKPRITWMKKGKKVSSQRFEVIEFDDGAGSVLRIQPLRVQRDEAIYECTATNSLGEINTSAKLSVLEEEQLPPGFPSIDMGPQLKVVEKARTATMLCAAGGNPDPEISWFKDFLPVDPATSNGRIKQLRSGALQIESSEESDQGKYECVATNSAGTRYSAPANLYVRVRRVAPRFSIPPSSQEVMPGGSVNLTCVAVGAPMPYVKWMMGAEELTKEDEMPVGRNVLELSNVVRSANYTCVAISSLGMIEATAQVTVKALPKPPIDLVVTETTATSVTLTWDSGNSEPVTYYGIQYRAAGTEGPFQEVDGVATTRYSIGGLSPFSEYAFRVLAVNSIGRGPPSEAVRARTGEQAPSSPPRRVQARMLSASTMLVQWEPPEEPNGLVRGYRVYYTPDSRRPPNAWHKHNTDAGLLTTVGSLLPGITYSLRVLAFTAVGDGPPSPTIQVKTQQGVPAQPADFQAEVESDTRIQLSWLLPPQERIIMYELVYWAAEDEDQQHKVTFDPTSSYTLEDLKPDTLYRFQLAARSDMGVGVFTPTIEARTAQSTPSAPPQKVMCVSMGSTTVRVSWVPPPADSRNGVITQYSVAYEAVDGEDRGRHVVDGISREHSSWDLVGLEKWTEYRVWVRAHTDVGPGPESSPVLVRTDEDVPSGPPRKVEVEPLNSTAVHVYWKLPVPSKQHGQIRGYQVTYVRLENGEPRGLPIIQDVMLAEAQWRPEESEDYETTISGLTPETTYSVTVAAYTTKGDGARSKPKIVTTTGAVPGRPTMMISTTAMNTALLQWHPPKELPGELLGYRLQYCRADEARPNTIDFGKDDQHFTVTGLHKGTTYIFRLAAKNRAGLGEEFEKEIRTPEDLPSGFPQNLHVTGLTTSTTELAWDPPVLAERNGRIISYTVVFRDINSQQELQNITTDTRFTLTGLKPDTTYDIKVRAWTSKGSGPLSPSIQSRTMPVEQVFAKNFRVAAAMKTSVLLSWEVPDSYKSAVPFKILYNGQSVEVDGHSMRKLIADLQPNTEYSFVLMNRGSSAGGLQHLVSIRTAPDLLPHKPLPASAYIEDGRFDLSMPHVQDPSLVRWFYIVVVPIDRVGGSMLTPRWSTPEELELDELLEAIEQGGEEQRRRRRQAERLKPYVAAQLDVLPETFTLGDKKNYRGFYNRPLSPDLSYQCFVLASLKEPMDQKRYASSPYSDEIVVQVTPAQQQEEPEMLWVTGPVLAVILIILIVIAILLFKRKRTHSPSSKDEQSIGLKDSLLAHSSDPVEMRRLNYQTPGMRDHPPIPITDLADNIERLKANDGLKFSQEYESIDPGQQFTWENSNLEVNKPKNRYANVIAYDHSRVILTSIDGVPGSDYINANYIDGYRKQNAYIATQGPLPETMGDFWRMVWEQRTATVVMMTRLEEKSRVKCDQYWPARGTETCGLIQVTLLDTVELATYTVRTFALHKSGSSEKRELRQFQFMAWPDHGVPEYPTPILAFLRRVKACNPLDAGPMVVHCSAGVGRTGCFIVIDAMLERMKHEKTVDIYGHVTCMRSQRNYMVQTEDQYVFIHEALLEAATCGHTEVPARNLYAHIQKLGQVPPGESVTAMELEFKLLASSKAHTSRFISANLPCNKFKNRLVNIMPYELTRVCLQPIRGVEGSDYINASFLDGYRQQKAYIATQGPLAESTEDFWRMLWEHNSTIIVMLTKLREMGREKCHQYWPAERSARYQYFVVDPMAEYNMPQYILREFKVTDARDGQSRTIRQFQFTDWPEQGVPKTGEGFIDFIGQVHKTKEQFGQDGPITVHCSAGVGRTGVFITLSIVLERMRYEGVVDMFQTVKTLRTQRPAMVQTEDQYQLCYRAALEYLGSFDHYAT
T4 sequence (P29350 whole entry): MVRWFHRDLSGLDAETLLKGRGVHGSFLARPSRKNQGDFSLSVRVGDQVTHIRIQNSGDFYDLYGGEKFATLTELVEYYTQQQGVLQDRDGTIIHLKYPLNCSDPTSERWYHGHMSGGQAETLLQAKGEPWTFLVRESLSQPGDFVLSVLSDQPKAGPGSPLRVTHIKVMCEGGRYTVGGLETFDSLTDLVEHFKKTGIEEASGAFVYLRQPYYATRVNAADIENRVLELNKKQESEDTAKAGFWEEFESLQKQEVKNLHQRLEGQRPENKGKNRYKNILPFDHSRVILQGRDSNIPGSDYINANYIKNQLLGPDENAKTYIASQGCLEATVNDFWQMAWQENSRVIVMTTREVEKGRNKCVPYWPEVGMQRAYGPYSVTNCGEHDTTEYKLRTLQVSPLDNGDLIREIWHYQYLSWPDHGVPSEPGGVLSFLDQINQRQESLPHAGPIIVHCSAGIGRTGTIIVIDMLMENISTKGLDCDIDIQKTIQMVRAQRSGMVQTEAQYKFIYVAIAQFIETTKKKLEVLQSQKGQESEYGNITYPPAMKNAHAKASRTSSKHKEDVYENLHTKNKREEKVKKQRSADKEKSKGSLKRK
Chain of Receptor-type tyrosine-protein phosphatase alpha (Homo sapiens) (P18433 20-802 limits assumed): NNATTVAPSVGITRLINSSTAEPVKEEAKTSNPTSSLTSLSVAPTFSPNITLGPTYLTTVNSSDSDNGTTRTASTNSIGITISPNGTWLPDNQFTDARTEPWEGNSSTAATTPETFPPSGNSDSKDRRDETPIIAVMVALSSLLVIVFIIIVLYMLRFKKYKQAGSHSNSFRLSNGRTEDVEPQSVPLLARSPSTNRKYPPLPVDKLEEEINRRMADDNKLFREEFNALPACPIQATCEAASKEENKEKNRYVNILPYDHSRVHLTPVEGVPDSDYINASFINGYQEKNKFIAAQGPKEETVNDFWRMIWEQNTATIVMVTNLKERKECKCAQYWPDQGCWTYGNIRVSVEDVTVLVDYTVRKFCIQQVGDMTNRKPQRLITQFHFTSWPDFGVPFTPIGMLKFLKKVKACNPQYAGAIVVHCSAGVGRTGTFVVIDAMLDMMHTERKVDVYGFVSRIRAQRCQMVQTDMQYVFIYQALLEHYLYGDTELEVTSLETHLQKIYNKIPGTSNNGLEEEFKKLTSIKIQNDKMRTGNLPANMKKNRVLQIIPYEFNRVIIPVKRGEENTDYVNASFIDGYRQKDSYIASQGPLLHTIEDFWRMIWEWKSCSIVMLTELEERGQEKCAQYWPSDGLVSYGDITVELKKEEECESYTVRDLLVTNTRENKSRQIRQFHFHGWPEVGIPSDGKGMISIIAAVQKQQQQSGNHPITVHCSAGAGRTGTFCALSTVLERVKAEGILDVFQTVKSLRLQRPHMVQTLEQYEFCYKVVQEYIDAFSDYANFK

Turning to `O=C(/C=C/c1ccccc1Cl)NC(Cc1ccc2cc(OCc3ccccc3F)ccc2c1)C(=O)O` (racemic), the IC50 (commonly the concentration needed to halve the response being measured) in [1] was 1.25 µM; in assay [2], 3.84 µM; in assay [3] it was 3.08 µM; in assay [4], 2.43 µM. Moreover, the inhibition entry in [5] and in assay [6] was “inactive” each time. In assay [7], the Ratio IC50 was 3. In addition, the inhibition entry in [8] is “Active”. In addition, in assay [9], the inhibition entry is “tde”.

`COc1ccc(/C=C/C(=O)NC(Cc2ccc3cc(OCc4ccccc4F)ccc3c2)C(=O)O)cc1OC` (racemic): the figures for the IC50 in [1], in assay [2] and in assay [3] were 4.45 µM, 9.49 µM and 7.04 µM, respectively. Moreover, the inhibition result in assay [10], in assay [5] and in assay [6] was “inactive” in each case. Further, the Ratio IC50 in assay [7] was 1.

Consider `Cc1ccc(/C=C/C(=O)NC(Cc2ccc3cc(OCc4ccccc4F)ccc3c2)C(=O)O)cc1` (racemic), for which the IC50 was 6.48 µM in [1], 18.2 µM in assay [2] and 11.6 µM in assay [3]. Further, the inhibition result in [10], in assay [5] and in [6] was “inactive” in each case. The Ratio IC50 in [7] was determined as 1.
